Keap1 Nrf2 FP: Keap1-Nrf2 (human) interaction inhibition. Q14145. 0.15% of 340,000 active. AID 504523. Keap1 Kelch-Nrf2 peptide fluorescence polarization, 1536-well. inhibition, % at 9.4 µM; in the data active means inhibition above about 12%; inconclusive means no clear call, values can overlap the other calls; inactive means below about 7.3%;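 further: human Keap1 Kelch domain with fluorescein labeled Nrf2 9mer peptide probe; 0% = neutral control wells and 100% = peptide positive control; higher means more block of Keap1 binding to Nrf2 peptide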
EBV gp42 block: EBV gp42 inhibition; Q1HVG2; inhibition, % (tested at 21.74 µM); 0.42% of 220,000 active; Fluorescence polarization binding assay, mP read-out; in the data active means inhibition above about 50%
Target sequence (Q1HVG2 whole entry, looked up): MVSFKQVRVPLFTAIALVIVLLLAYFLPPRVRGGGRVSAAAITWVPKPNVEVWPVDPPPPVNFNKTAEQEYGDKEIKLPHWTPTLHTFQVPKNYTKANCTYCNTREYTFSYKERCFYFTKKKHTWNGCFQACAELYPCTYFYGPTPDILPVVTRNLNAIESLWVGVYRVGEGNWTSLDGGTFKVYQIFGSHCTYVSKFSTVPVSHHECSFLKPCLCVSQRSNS
T cell HTS: modulates CD8 T cell binding to vesicles. 2C CD8+ T cell-vesicle binding, flow cytometry; stronger effect = lower value. response (vesicle binding), % at 7 µM. 0.068% of 330,000 active. AID 2052;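 active means response, share of CD8 T cells binding vesicles, and their 90th percentile fluorescence all below set limits, cut at about 80% in these data, passing the limit was not always enough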;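 further: values below 100% mean blocked vesicle binding to the CD8+ T cells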
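Material: murine 2C transgenic CD8+ T lymphocytes / Also added: QL9-peptide-loaded Drosophila micro-vesicles bearing Ld, ICAM-1 and B7-1 / Schedule: binding step 1.5 h, 37 °C, antibody labelling 20 min, ice / Signal: flow cytometry, PE anti-B7-1 (FL2) versus Alexa647 anti-CD8 (FL8), PFA-fixed / Evaluation: percent CD8+ FL2 mean versus row control / Benchmarks: naked versus QL9-loaded vesicles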
MEX-5 binding: C. elegans MEX-5 TCR-2 RNA binding activity. Q9XUB2. MEX-5/FITC-TCR2 RNA binding, fluorescence polarization; stronger effect = lower value. activity score (negative = inhibition of binding), % at 10 µM. 0.38% of 300,000 active;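 active means inhibition past about -25% in most replicates, and total fluorescence under double the plate's negative control median, limit read from the data; inconclusive means replicates evenly split on the limit, or fluorescence at least double controls; inactive means too little inhibition in most replicates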;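 further: 0% = DMSO and -100% = 5 µM competing unlabeled TCR2 RNA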
GRK2 inh: inhibitors of human GRK2 displacing RNA aptamer; P25098; bead flow cytometry, FAM-aptamer displacement from GRK2; inhibition of aptamer binding, % at 10 µM; 0.59% of 330,000 active; AID 488847;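 active means inhibition of aptamer binding above 40%, roughly 3 SD of noise, on plates passing a quality check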;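 further: median bead fluorescence of bound FAM aptamer so fluorescent compounds give negative values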
LANA DNA inh: blocks KSHV LANA C-terminal domain binding to DNA. AID 504423. inhibition, % at 9 µM. 0.078% of 340,000 active. MBP-C-LANA/FAM-LBS DNA binding, fluorescence polarization;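 active means highest replicate inhibition at or above 60% at 9 µM, even if other replicates fall short; inactive means all replicates below 60% inhibition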;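 further: 0% = neutral control wells and 100% = 4 µM acridine orange control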
* marks the source's active call; other numbers are inactive results; ? = inconclusive; nt = not tested or not shown. Hits are enriched below; roughly 1.3% of the tested compounds scored in any of these assays.

SMILES	Keap1 Nrf2 FP	EBV gp42 block	T cell HTS	MEX-5 binding	GRK2 inh	LANA DNA inh
O=C(NC1=NCCS1)C1CCN(S(=O)(=O)c2ccc(Cl)cc2)CC1	-7	nt	655	nt	2	0
COc1cc([N+](=O)[O-])c2ncsc2c1	-2	-11	244	-1	0	0
CC(C)c1ccc(C(O)P(=O)(OCc2ccccc2)c2ccc(N(C)C)cc2)cc1 (stereo unspecified)	-3	-3	932	1	2	-1
Cc1cc(-c2csc(N)n2)c(C)n1C	0	-18	185	-47*	30	0
CN1C(=O)/C(=C/c2ccc3c(c2)OCO3)N=C1c1ccccc1	1	-25	497	-33*	1	39
O=C(Cc1ccc(Cl)cc1)NC1CCCN(Cc2ccccc2F)C1 (stereo unspecified)	-4	nt	517	0	0	-1
Fc1ccc(NCc2cccnc2)cc1F	4	115*	258	?	0	9
O=C(c1ccc(Cl)cc1)C1C2C(=O)N(c3ccccc3)C(=O)C2C2CCCN21 (stereo unspecified)	-1	81*	nt	-29*	nt	1
COC(=O)c1cc(=O)n(Cc2ccc3c(c2)OCO3)c(=Nc2ccccc2)s1	-2	-30	710	2	1	2
COc1ccc(C(O)c2coc3ccc(O)c(CN(C)C)c23)cc1 (stereo unspecified)	1	7	6.9*	1	0	-1
CCN1/C(=C2/SC(=S)N(NC(C)=O)C2=O)Sc2ccc(OC)cc21	-1	nt	558	-46*	nt	31
Cc1onc(-c2ccccc2)c1C(=O)NC(=S)NNC(=O)c1ccncc1	1	-11	304	7	74*	-1
Cn1c(=O)cc2c3c(c(N4CCCCC4)ccc31)C(=O)c1ccccc1-2	nt	74*	61	-40*	2	nt
Oc1ccc(/C=N/N2CCCCC2)c(O)c1O	-8	nt	125	-29*	3	5
Cn1c(N=Nc2ccc(N3CCOCC3)cc2)[n+](C)c2ccccc21	-2	-1	nt	-31*	nt	-4
CCCC(C)NC(=O)c1c2c(nc3ccccc13)CCC2 (stereo unspecified)	0	-9	353	0	6	0
CCCn1nc(C(=O)N2CC(=O)Nc3ccccc32)c2ccccc2c1=O	-1	-25	498	-1	0	11
O=C(Nc1ccc(SC(F)F)cc1)C1CC(=O)N(Cc2ccccc2)C1 (stereo unspecified)	2	nt	147	3	3	0
COc1cc(/C(C)=N/Nc2ccc(C(=O)O)cc2)cc(OC)c1OC	0	-8	453	-1	71*	1
CCN(CC(=O)NCc1cccs1)C(=O)c1cccc(S(=O)(=O)N(C)C)c1	-1	nt	604	nt	1	-1
CCOCc1nnc(NC(=O)CS(=O)(=O)c2ccc(C)cc2)s1	1	nt	218	-2	0	0
O=C(CSc1ncn[nH]1)CSc1ncn[nH]1	4	-19	11*	45	0	2
CCSc1cc(N2CCCC2)nc(-c2ccccc2)n1	-6	1	0	3	0	0
FC(F)(F)c1cc(Cl)c2nnc(-c3ccccn3)n2c1	1	nt	184	0	0	2
O=C(N/N=C/c1ccc([N+](=O)[O-])o1)c1cc2c(ccc3ccccc32)o1	1	60*	nt	nt	nt	0
SMILES	Keap1 Nrf2 FP	EBV gp42 block	T cell HTS	MEX-5 binding	GRK2 inh	LANA DNA inh
CC(=O)Nc1cccc(Oc2nc(-c3ccccn3)nc3ccccc23)c1	-6	-2	174	-35*	0	1
N#CC1=C(N)OC2=C(CC/C2=C\c2ccccc2)C1c1ccccc1 (stereo unspecified)	-9	95*	239	-6	0	1
CCCCCCc1cc2cc(C(N)=O)c(=N)oc2cc1O	nt	103*	302	-14	2	nt
CCN(CC)c1ccc(/C=C/c2cc(-c3ccccc3)c3ccccc3n2)cc1	-5	68*	227	3	24	5
CC[C@]12c3[nH]c4cc(CCC(=O)N(C)C)ccc4c3CCN1C(=O)[C@@H](CC(=O)NCCC1=CCCCC1)C[C@@H]2C(=O)N1CCN(C(=O)c2ccco2)CC1	1	nt	nt	nt	43*	1
O=C(CN1C(=O)CCSc2ccc(S(=O)(=O)N3CCCC3)cc21)Nc1ccccc1Cl	-8	nt	243	-2	0	0
O=C(CSc1ncnc2sc3c(c12)CCC3)N1CCOCC1	-7	nt	400	-2	15	1
CC[C@]12c3[nH]c4cc(CCC(=O)N(C)C)ccc4c3CCN1C(=O)[C@@H](CC(=O)NCc1ccco1)C[C@@H]2C(=O)N1CCN(C(=O)C2CC2)CC1	-1	nt	nt	nt	45*	2
COc1ccc(/C=C2\CCCC(C(=O)C(F)(F)F)=C2O)cc1OC	nt	-6	129	-34*	1	nt
N#CC12COC3(CCCCC3C1(C#N)C#N)OC2=N (stereo unspecified)	?	5	293	-6	0	30
COc1ccc(NC(=O)N(CCc2ccccc2)Cc2cc3c(C)cc(C)cc3[nH]c2=O)cc1	3	59*	363	0	3	-2
N#Cc1c(NC(=O)Cn2c(=O)oc3ccccc32)oc(-c2ccccc2)c1-c1ccccc1	0	-30	270	-1	1	3
Cc1cc2nc3c(=O)n(CCc4ccccc4)c(=O)[nH]c3nc2cc1N	11	158*	527	?	3	35
O=C(c1coc(=O)c(Br)c1)N1CCCc2ccccc21	-1	nt	121	-27*	21	77*
CC1CCc2nn(CC(=O)NCCN3CCCCC3C)cc2C1 (stereo unspecified)	-7	5	260	-35*	0	12
Cc1oc2c(c1C(=O)c1ccccc1)C(=O)C(=O)c1ccccc1-2	-13	-6	263	-1	58*	1
Nc1c(C(=O)c2ccccc2)sc2c1c(=O)[nH]c(=O)n2-c1ccccc1	0	2	206	-1	4	0
O=Cc1cn(CC(=O)N2CCCCC2)c2ccccc12	-3	-6	449	3	3	0
O=S(=O)(O)c1cccc2c(N=Nc3ccc(O)c4ncccc34)cccc12	5	nt	69	-92*	5	48
O=C(NC1CC1)C1CCN(Cc2cnn(-c3ccccc3)c2-n2cccc2)CC1	-6	-14	549	-1	0	1
COc1ccc(NS(=O)(=O)c2cccc(Cl)c2Cl)cc1S(=O)(=O)N1CCCCC1	3	6	297	1	2	1
CC(=O)N1CCN(C(=O)c2ccc(-n3c(C)ccc3C)cc2)CC1	-2	-13	182	2	2	1

Screening data deposited in PubChem by several laboratories.
